This note sets out measurements from ChEMBL document CHEMBL4017544 (J Med Chem, 2017).

The structures appear in SMILES notation. Active and inactive are the calls of the source. The rule behind the calls is not given here.

Data set [1] has as its system Mus musculus. Briefly: Anti-diabetic nephropathic activity in db/db mouse assessed as reduction in plasma creatinine levels at 0.65 mg/kg, ip administered trice per week for 12 consecutive weeks measured at 11 weeks post dose. It is filed as functional, organism-based.
In data set [2] the target is Kelch-like ECH-associated protein 1 (Homo sapiens) (UniProt Q14145). Briefly: Inhibition of Keap1/Nrf2 (unknown origin) interaction transfected in HEK293 cells assessed as increase in nuclear to cytosolic Nfr2 ratio at 200 to 1000 nM after 48 hrs by Western blot analysis. The class given is cell-based. An outline of the steps:
(§1)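 HEK293 cells grown in high-glucose DMEM with 10% FBS were treated in triplicate at 200 or 1000 nM for 48 h. Nuclear and cytosolic Nrf2, HO-1 and cytoplasmic NQO1 were measured by western blot with specific antibodies, with TBP and β-actin among the probed proteins. The nuclear/cytosolic Nrf2 ratio was derived from these blots. Three independent experiments, mean ± SD.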
In general terms: In western blotting, separated proteins are transferred to a membrane and probed.

Data set [3] deals with Mus musculus. Briefly: Antidiabetic nephropathic activity in db/db mouse assessed as increase in urinary creatinine at 0.65 mg/kg, ip administered thrice per week for 12 consecutive weeks measured at 24 hrs post 11 week administration. It is filed as functional, organism-based. An outline of the steps: (§2)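 Male db/db mice, 8 weeks old, randomized; ip vehicle (5% Tween-80 in 0.9% saline) or drug three times weekly for 12 weeks, n = 6 per group. After 11 weeks, 24 h urine collected for volume, albumin and creatinine, with UACR calculated; blood then sampled for plasma BUN and uric acid. Mean ± SD, one-way ANOVA with Tukey test.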

Data set [4] relates to Mus musculus. Briefly: Renoprotective activity in db/db mouse assessed as reduction in thickening of capillary walls in glomeruli at 0.65 mg/kg, ip administered trice per week for 12 consecutive weeks measured at 11 weeks post dose by H/E-staining based microscopic analysis. The class given is functional, organism-based. In short, it runs like this:
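Male db/db mice, 8 weeks old, were randomized and dosed i.p. three times weekly for 12 weeks (vehicle: 5% Tween-80 in 0.9% saline; n = 6 per group). Kidneys were fixed in 4% PFA and paraffin-embedded. 5 μm sections were stained with HE, PAS or Masson's trichrome and examined at ×400.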

Data set [5] has as its system Mus musculus. Briefly: Renoprotective activity in db/db mouse assessed as reduction in mesangial expansion at 0.65 mg/kg, ip administered trice per week for 12 consecutive weeks measured at 11 weeks post dose by TEM microscopic analysis. It is filed as functional, organism-based. An outline of the steps:
(§3)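 Male db/db mice (8 weeks old) were dosed i.p. three times weekly for 12 weeks in 5% Tween-80/0.9% saline, n = 6. Kidney tissue was fixed in 3% glutaraldehyde, cut into 80 nm ultrathin sections and examined by TEM. GBM thickness was measured at 30 random locations from three sections per kidney and averaged per mouse.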

Data set [6] relates to Mus musculus. Briefly: Renoprotective activity in db/db mouse assessed as reduction in glomerular basement thickening at 0.65 mg/kg, ip administered trice per week for 12 consecutive weeks measured at 11 weeks post dose by TEM microscopic analysis. It is filed as functional, organism-based. An outline of the steps: as §3
The nature of data set [7]: Drug level in Sprague-Dawley rat liver at 20 mg/kg, ip measured at 90 mins by LC-MS/MS analysis. The class given is ADME, organism-based. As to conditions: read-out: Drug uptake. In short, it runs like this: (§4)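 Rats given a single ip injection, 20 mg/kg (0.04 mmol) of CDDO-Me or 30 mg/kg (0.04 mmol) of the prodrug; heart, kidney and liver collected over time; parent compound and liberated CDDO-Me measured by LC-MS/MS.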

Data set [8] in a line: Drug level in Sprague-Dawley rat heart at 20 mg/kg, ip measured at 90 mins by LC-MS/MS analysis. The class given is ADME, organism-based. As to conditions: read-out: Drug uptake. In short, it runs like this:
as §4

Data set [9] has as its system Mus musculus. Briefly: Cardioprotective activity in C57BL/6 db/db mouse assessed as reduction in apoptotic cardiomyocyte levels at 0.65 mg/kg, ip administered for 12 weeks by TUNNEL assay. The class given is functional, organism-based. An outline of the steps: (§5)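 db/db mice, 8 weeks old, with C57BL/6 controls; ip vehicle or drug for 12 weeks, n = 6 per group. Heart sections (5 μm) from paraformaldehyde-fixed, paraffin-embedded tissue analysed by TUNEL; percentage of apoptotic cardiomyocytes from three sections per mouse; mean ± SD from two separate experiments.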

A short description of data set [10]: Drug level in Wistar rat plasma treated with 1-Hydroxyl-2-cyano-3-(4-(methyl-L-glutaminate-N5-yl)-benzyloxy)-12-oxo-oleana-2(3),9(11)-dien-28-oic Acid Methyl Ester assessed as GGT-mediated metabolite formation at 100 uM after 8 hrs by HPLC analysis. It is filed as ADME. An outline of the steps: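 Plasma, and kidney and liver homogenates in PBS, from three Wistar rats; substrate added at 100 μM at 37 °C; metabolite measured by HPLC every 60 min for 8 h; mean ± SD of three experiments.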

Data set [11] has as its system Mus musculus. Briefly: Antidiabetic nephropathic activity in db/db mouse assessed as reduction in urine albumin to creatinine ratio at 1 to 2 mg/kg, ip administered thrice per week for 12 consecutive weeks measured at 24 hrs post 11 week administration. It is filed as functional, organism-based. An outline of the steps:
as §2

Data set [12] addresses Kelch-like ECH-associated protein 1 (Homo sapiens) (UniProt Q14145). Briefly: Inhibition of Keap1/Nrf2 (unknown origin) interaction transfected in HEK293 cells assessed as increase in nuclear to cytosolic Nfr2 ratio after 48 hrs by Western blot analysis. It is filed as cell-based. In short, it runs like this:
as §1

For data set [13], the system named is Mus musculus. Briefly: Anti-diabetic nephropathic activity in db/db mouse assessed as reduction in plasma urea nitrogen levels at 1 to 2 mg/kg, ip administered thrice per week for 12 consecutive weeks measured 11 weeks post dose. The class given is functional, organism-based. An outline of the steps:
as §2

The subject of data set [14] is Mus musculus. Briefly: Antidiabetic nephropathic activity in db/db mouse assessed as reduction in plasma creatinine levels at 1 to 2 mg/kg, ip administered thrice per week for 12 consecutive weeks measured at 11 weeks post dose. The class given is functional, organism-based.
The test system of data set [15] is Mus musculus. Briefly: Antidiabetic nephropathic activity in db/db mouse assessed as reduction in 24 hrs urine volume at 1 to 2 mg/kg, ip administered thrice per week for 12 consecutive weeks measured at 11 weeks post dose. It is filed as functional, organism-based. In short, it runs like this: as §2
Data set [16] relates to Mus musculus. Briefly: Antidiabetic nephropathic activity in db/db mouse assessed as increase in urinary creatinine at 1 to 2 mg/kg, ip administered thrice per week for 12 consecutive weeks measured at 24 hrs post 11 week administration. The class given is functional, organism-based. An outline of the steps:
as §2

For data set [17], the system named is Mus musculus. Briefly: Renoprotective activity in db/db mouse assessed as reduction in fused podocytes at 1 to 2 mg/kg, ip administered trice per week for 12 consecutive weeks measured at 11 weeks post dose by TEM microscopic analysis. It is filed as functional, organism-based. In short, it runs like this:
as §3

In data set [18] the test system is Mus musculus. Briefly: Renoprotective activity in db/db mouse assessed as reduction in glomerular basement thickening at 1 to 2 mg/kg, ip administered trice per week for 12 consecutive weeks measured at 11 weeks post dose by TEM microscopic analysis. The class given is functional, organism-based. In short, it runs like this: as §3
The subject of data set [19] is Kidney. Briefly: In vivo drug metabolism in Sprague-Dawley rat assessed as CDDO-Me formation in kidney at 30 mg/kg, ip measured at 10 mins by LC-MS/MS analysis. It is filed as ADME, organism-based. An outline of the steps: as §4
For data set [20], the system named is Kidney. Briefly: In vivo drug metabolism in Sprague-Dawley rat assessed as CDDO-Me formation in kidney at 30 mg/kg, ip measured at 30 mins by LC-MS/MS analysis. The class given is ADME, organism-based. As to conditions: 0.5 h. In short, it runs like this:
as §4

For data set [21], the system named is Kidney. Briefly: In vivo drug metabolism in Sprague-Dawley rat assessed as CDDO-Me formation in kidney at 30 mg/kg, ip measured at 90 mins by LC-MS/MS analysis. The class given is ADME, organism-based. The settings on record: 1.5 h. In short, it runs like this:
as §4

The target of data set [22] is Voltage-gated inwardly rectifying potassium channel KCNH2 (Homo sapiens, UniProt Q12809). Briefly: Inhibition of human ERG expressed in CHO cells at -80 mV holding potential by patch clamp assay. The class given is cell-based.
Chain of Voltage-gated inwardly rectifying potassium channel KCNH2 (Q12809 whole entry): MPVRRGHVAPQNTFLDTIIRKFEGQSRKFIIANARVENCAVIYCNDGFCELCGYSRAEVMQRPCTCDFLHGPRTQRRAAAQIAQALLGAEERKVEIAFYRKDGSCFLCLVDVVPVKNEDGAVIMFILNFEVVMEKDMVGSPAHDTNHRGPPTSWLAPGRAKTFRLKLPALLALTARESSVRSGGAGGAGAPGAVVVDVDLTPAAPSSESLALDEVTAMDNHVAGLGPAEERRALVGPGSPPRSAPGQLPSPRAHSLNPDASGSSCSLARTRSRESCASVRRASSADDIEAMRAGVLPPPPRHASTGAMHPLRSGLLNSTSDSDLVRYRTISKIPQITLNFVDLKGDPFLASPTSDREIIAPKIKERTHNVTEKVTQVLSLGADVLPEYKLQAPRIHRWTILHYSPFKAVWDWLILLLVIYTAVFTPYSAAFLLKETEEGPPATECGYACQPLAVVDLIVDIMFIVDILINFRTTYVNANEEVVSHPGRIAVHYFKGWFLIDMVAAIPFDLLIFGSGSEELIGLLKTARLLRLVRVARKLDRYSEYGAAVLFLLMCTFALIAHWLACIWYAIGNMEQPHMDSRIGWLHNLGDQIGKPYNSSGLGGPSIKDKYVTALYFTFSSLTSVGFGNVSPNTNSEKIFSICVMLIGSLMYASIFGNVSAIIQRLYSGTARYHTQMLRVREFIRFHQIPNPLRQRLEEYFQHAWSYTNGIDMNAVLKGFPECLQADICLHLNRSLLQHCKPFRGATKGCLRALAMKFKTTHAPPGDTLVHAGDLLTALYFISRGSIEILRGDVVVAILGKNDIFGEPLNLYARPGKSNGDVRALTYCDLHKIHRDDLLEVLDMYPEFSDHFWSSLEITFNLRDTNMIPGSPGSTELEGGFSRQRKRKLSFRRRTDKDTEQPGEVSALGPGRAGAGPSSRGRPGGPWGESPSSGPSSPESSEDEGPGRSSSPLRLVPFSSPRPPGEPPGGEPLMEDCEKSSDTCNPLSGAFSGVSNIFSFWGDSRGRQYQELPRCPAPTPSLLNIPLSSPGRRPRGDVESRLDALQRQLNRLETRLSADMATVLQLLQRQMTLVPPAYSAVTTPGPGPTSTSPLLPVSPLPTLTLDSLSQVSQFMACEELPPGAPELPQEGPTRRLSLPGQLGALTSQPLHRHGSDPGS
Data set [23] deals with Mus musculus. Briefly: Cardioprotective activity in C57BL/6 db/db mouse assessed as reduction in apoptotic cardiomyocyte levels at 1 to 2 mg/kg, ip administered for 12 weeks by TUNNEL assay. It is filed as functional, organism-based. In short, it runs like this: as §5

Chain of Kelch-like ECH-associated protein 1 (Homo sapiens) (Q14145 whole entry): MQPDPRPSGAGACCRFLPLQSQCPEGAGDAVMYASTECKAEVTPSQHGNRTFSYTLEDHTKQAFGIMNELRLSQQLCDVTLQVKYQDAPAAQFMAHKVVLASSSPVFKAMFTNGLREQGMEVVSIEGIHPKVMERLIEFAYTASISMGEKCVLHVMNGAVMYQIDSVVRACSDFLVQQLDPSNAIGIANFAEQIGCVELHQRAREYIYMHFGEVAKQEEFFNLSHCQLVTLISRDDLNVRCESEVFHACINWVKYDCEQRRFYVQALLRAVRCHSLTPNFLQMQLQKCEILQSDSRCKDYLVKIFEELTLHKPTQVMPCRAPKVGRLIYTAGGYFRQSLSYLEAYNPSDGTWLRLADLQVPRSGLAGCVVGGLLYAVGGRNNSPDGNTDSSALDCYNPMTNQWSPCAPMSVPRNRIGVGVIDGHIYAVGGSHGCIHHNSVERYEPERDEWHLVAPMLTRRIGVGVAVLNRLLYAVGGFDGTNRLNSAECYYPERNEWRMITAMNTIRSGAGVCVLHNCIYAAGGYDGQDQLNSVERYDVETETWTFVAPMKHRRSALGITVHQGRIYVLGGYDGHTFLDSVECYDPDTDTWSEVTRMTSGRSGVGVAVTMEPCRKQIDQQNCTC

For `COC(=O)[C@]12CCC(C)(C)C[C@H]1[C@H]1C(=O)C=C3[C@@]4(C)C=C(C#N)C(=O)C(C)(C)[C@@H]4CC[C@@]3(C)[C@]1(C)CC2` [BARDOXOLONE METHYL], the outcome in the data set with Mus musculus [1], with Mus musculus [3], with Mus musculus [4], in the data set on Mus musculus [5] and in the data set on Mus musculus [6] was Active. The inhibition result in [2] is “Active”. The concentration at 1.5 h came out at 1550 ng/g in data set [7] and 1580 ng/g in data set [8]. In addition, the outcome in the data set on Mus musculus [9] was inactive. The Drug metabolism entry in data set [10] was “Metabolite_Detected”.

On to `COC(=O)[C@@H](N)CCC(=O)Nc1ccc(COC2=C(C#N)[C@H](O)[C@]3(C)C4=CC(=O)[C@@H]5[C@@H]6CC(C)(C)CC[C@]6(C(=O)OC)CC[C@@]5(C)[C@]4(C)CC[C@H]3C2(C)C)cc1`, for which the result with Mus musculus [11], in the data set on Mus musculus [13], in the data set on Mus musculus [14], in the data set on Mus musculus [15], with Mus musculus [16] and in the data set on Mus musculus [17] was Active. The result in the data set on Mus musculus [18] and in the data set on Mus musculus [23] was Active. Moreover, the inhibition result in data set [12] was “Dose-dependent effect”. Moreover, the Drug metabolism came out at 0.04 µg/g with Kidney [19], 0.09 µg/g in the data set with Kidney [20] and 0.18 µg/g in the data set on Kidney [21]. In addition, in data set [22], the IC50 (usually the concentration that gives 50% inhibition) is > 200 µM.
